Tests used:
[1] = Partition coefficient by standard shake-flask techniquesat 37 C, using octanol and cyclohexane; format: physicochemical
Method in brief: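 Shake-flask partitioning at 37 °C. About 1 mg of compound dissolved in 4.5 mL 0.05 M PIPES, pH 6.5. Aqueous aliquot shaken 2 h with an equal volume of octanol (H-bonding) or cyclohexane (non-H-bonding), then centrifuged. Both phases assayed by HPLC. Delta log P is derived from the octanol and cyclohexane log D values. Mean of at least two determinations.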

[2] = target: T1, Endothelin receptor type B (Homo sapiens, UniProt P24530); experiment: Inhibitory activity was evaluated against human Endothelin B receptor
T1 sequence (P24530 whole entry): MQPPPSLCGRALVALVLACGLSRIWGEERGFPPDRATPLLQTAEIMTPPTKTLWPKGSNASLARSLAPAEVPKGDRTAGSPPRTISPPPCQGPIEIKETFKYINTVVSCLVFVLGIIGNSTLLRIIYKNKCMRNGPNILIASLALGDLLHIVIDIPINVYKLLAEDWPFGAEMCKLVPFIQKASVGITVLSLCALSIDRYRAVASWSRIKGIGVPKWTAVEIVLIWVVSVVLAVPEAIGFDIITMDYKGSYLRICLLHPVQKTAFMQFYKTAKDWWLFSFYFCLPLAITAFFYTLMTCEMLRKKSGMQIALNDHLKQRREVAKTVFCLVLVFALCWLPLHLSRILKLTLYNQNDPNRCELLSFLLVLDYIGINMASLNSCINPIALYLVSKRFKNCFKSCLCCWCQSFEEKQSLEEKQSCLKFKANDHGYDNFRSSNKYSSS
Method in brief: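 Human ETA or ETB receptors expressed in CHO cells. Binding inhibition tested at 11 concentrations from 10⁻¹⁰ to 10⁻⁵ M, in duplicate. IC50 is the mean of at least 2 measurements (n = 2).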

Endothelin-1 receptor = target: T2, Endothelin-1 receptor (Homo sapiens, UniProt P25101); experiment: Inhibitory activity was evaluated against human Endothelin A receptor
T2 sequence (P25101 whole entry): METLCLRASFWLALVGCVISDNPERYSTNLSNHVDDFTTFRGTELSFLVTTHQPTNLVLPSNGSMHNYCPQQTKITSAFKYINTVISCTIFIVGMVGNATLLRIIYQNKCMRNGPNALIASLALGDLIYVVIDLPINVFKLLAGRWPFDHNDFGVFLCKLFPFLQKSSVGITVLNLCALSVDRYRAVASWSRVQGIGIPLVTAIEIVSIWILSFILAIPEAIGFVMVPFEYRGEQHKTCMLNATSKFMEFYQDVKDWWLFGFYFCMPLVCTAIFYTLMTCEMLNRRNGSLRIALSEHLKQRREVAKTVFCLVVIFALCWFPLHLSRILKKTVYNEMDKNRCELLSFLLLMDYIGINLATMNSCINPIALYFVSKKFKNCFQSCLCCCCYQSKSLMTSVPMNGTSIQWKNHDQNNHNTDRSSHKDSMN
Method in brief: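 Human ETA or ETB receptors expressed in CHO cells. Binding inhibition tested at 11 concentrations from 10⁻¹⁰ to 10⁻⁵ M, in duplicate.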

[3] = Total absorption was estimated by area under curve (AUC) after intraduodenal administration in rat; parameters: concentration or dose not given beside the values; conditions: in vivo, id
logD (pH 6.5) = conditions: buffer
[4] = Oral bioavailability of compound at a dose of 10 mg/kg was determined in rat; format: ADME, organism-based; conditions: in vivo
Method in brief: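 Male Sprague-Dawley rats, n = 4 per group. 10 mg/kg given by gavage or as a slow iv bolus into the jugular vein, 10 mg/mL in ethanol–propylene glycol–D5W (20:30:50) with 1 equiv NaOH. Tail-vein plasma sampled up to 12 h and assayed by HPLC after extraction. F is the dose-corrected ratio of oral to iv AUC0–∞.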

| delta Log P [1] | IC50 [2] [nM] | IC50 (Endothelin-1 receptor) [nM] | AUC [3] [ng·h/mL] | logD (logD (pH 6.5)) | bioavailability [4] [%] | Structure (SMILES) |
| --- | --- | --- | --- | --- | --- | --- |
| 5.92 | 34000 | 11 | 4.33 |  |  | Cc1[nH]c([C@@H](Cc2cn(C)c3ccccc23)NC(=O)[C@H](CC(C)C)NC(=O)NC2CCCCC2)nc1C(=O)O |
| 3.71 | 79000 | 17 | 1760 |  |  | Cc1oc([C@@H](Cc2cn(C)c3ccccc23)NC(=O)[C@H](CC(C)C)OC(=O)OC2CCCCC2)nc1C(=O)O |
| > 6.2 | > 100000 | 76 | 168 |  |  | Cc1[nH]c([C@@H](Cc2cn(C)c3ccccc23)NC(=O)[C@H](CC(C)C)NC(=O)OC2CCCCC2)nc1C(=O)O |
| 5.4 | 20000 | 1.8 | 103 |  |  | Cc1[nH]c([C@@H](Cc2cn(C)c3ccccc23)NC(=O)[C@H](CC(C)C)NC(=O)N(C)C2CCCCC2)nc1C(=O)O |
| 3.78 | > 100000 |  |  |  |  | Cc1oc([C@@H](Cc2cn(C)c3ccccc23)NC(=O)[C@H](CC(C)C)NC(=O)CC2CCCCC2)nc1C(=O)O |
| > 6.2 | > 100000 | 29 | 81.7 |  |  | Cc1[nH]c([C@@H](Cc2cn(C)c3ccccc23)NC(=O)[C@@H](CC(=O)NC2CCCCC2)CC(C)C)nc1C(=O)O |
| 4.05 | > 100000 | 25 | 833 |  |  | Cc1oc([C@@H](Cc2cn(C)c3ccccc23)NC(=O)[C@H](CC(C)C)NC(=O)N(C)C2CCCCC2)nc1C(=O)O |
| > 6.1 | > 100000 | 220 | 193 |  |  | Cc1oc([C@@H](Cc2cn(C)c3ccccc23)NC(=O)[C@H](CC(C)C)NC(=O)NC2CCCCC2)nc1C(=O)O |
| 5.66 | > 90000 | 470 |  |  |  | Cc1[nH]c([C@@H](Cc2cn(C)c3ccccc23)NC(=O)[C@H](CC(C)C)NC(=O)CC2CCCCC2)nc1C(=O)O |
| 2.37 |  |  |  | 1.98 |  | COc1cccc(Oc2c(NS(=O)(=O)c3ccc(C(C)(C)C)cc3)ncnc2OCCO)c1 |
| 2.45 |  |  |  | -0.85 |  | CCCN(Cc1ccc(-c2ccccc2-c2nnn[nH]2)cc1)c1ncccc1C(=O)O |
| 4.66 | > 100000 | 41 | 1360 |  |  | Cc1oc([C@@H](Cc2cn(C)c3ccccc23)NC(=O)[C@H](CC(C)C)NC(=O)OC2CCCCC2)nc1C(=O)O |
| 3.82 | > 100000 | 310 | 292 |  |  | Cc1oc([C@@H](Cc2cn(C)c3ccccc23)NC(=O)[C@@H](CC(=O)NC2CCCCC2)CC(C)C)nc1C(=O)O |
| > 6.1 | 54000 | 9.3 | 347 |  |  | Cc1[nH]c([C@@H](Cc2cn(C)c3ccccc23)NC(=O)[C@H](CC(C)C)OC(=O)NC2CCCCC2)nc1C(=O)O |
| 4.59 | > 100000 | 450 | 983 |  |  | Cc1oc([C@@H](Cc2cn(C)c3ccccc23)NC(=O)[C@H](CC(C)C)N(C)C(=O)NC2CCCCC2)nc1C(=O)O |
| 4.04 | 48000 | 21 | 815 |  |  | Cc1oc([C@@H](Cc2cn(C)c3ccccc23)NC(=O)[C@H](CC(C)C)OC(=O)NC2CCCCC2)nc1C(=O)O |
| > 6 | > 100000 | 22 | 247 |  |  | Cc1[nH]c([C@@H](Cc2cn(C)c3ccccc23)NC(=O)[C@H](CC(C)C)N(C)C(=O)NC2CCCCC2)nc1C(=O)O |
| 3.82 | 90000 | 4.6 | 1840 |  | 13.5 | Cc1oc([C@@H](Cc2cn(C)c3ccccc23)NC(=O)[C@H](CC(C)C)OC(=O)N(C)C2CCCCC2)nc1C(=O)O |

| Structure (SMILES) | delta Log P [1] | IC50 [2] [nM] | IC50 (Endothelin-1 receptor) [nM] | AUC [3] [ng·h/mL] | logD (logD (pH 6.5)) | bioavailability [4] [%] |
| --- | --- | --- | --- | --- | --- | --- |
| Cn1c(=O)c2[nH]cnc2n(C)c1=O.O [THEOPHYLLINE] | 1.53 |  |  |  | -0.12 |  |
